Experimental data as given in ChEMBL document CHEMBL1147503, “Syntheses and structure-activity relationship studies of piperidine-substituted quinolones as nonpeptide gonadotropin releasing hormone antagonists” (Bioorg Med Chem Lett, 2004).

Biological target: T1, Gonadotropin-releasing hormone receptor (Rattus norvegicus, UniProt P30969)
T1 sequence (P30969 whole entry): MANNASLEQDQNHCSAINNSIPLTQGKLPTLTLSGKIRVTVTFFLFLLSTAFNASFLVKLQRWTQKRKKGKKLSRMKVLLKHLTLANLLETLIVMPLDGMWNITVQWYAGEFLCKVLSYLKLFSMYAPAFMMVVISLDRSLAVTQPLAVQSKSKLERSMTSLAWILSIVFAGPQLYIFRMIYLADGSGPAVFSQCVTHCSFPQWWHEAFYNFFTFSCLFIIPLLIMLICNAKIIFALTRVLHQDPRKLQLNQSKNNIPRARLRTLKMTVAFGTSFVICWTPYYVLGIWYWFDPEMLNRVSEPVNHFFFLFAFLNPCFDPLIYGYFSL
Assay: Inhibitory concentration against binding of rat Gonadotropin-releasing hormone receptor using [125I]buserelin
Conditions: not given

Compared with `Cc1cc(C)cc(-c2c(OCC[C@@H]3CCC[C@H](CCCc4ccccc4)N3)c3cc([N+](=O)[O-])c(Cl)cc3[nH]c2=O)c1`, `Cc1cc(C)cc(-c2c(OCCC3NCCc4ccccc43)c3cc([N+](=O)[O-])c(Cl)cc3[nH]c2=O)c1` (stereo not given) is 1.9-fold higher in IC50: 0.4 µM for the first, 0.75 µM for the second.

Going from `Cc1cc(C)cc(-c2c(O)nc3cc(Cl)c([N+](=O)[O-])cc3c2OCCC2CCCCN2)c1` (single isomer, unassigned) to `Cc1cc(C)cc(-c2c(O)nc3cc(Cl)c([N+](=O)[O-])cc3c2OCC[C@@H]2CCC[C@H](C)N2)c1`, the IC50 rises from 0.01 µM to 0.015 µM (1.5-fold). The first is the more potent here.

`Cc1cc(C)cc(-c2c(OCCC3CCC(C)CN3)c3cc([N+](=O)[O-])c(Cl)cc3[nH]c2=O)c1` (stereo not given) and `Cc1cc(C)cc(-c2c(O)nc3cc(Cl)c([N+](=O)[O-])cc3c2OCCC2NCCCC2C)c1` (stereo not given) are within 1.5-fold of each other in IC50: 0.063 µM for the first, 0.045 µM for the second.

Going from `Cc1cc(C)cc(-c2c(O)nc3cc(Cl)c([N+](=O)[O-])cc3c2OCC[C@@H]2Cc3ccccc3CN2)c1` to `CC[C@H]1CCC[C@@H](CCOc2c(-c3cc(C)cc(C)c3)c(O)nc3cc(Cl)c([N+](=O)[O-])cc23)N1`, the IC50 falls from 0.07 µM to 0.018 µM (3.9-fold).

Tested on: not listed separately
Assay: Clearance rate in dog
Type: ADME, organism-based, Canis lupus familiaris
Conditions: in vivo, read-out: Clearance rate

Going from `Cc1cc(-c2c(O)nc3cc(Cl)c(C(=O)Nc4ccncn4)cc3c2OCC[C@@H]2CCCCN2)cc(C)c1C` to `Cc1cc(-c2c(OCC[C@@H]3CCCC(C(F)(F)F)N3)c3cc(C(=O)Nc4ccncn4)c(Cl)cc3[nH]c2=O)cc(C)c1C` (stereo not given in full), the clearance falls from 36.8 mL/min/kg to 21.6 mL/min/kg (1.7-fold).

Tested on: CHO
Assay: In vitro inhibitory concentration against GnRH-stimulated phosphatidyl inositol hydrolysis by cloned chinese hamster ovary cells stably expressing human GnRH receptor
Type: functional, cell-based
Conditions: Cricetulus griseus

First: Cc1cc(-c2c(O)nc3cc(Cl)c(C(=O)Nc4ccncn4)cc3c2OCC[C@@H]2CCCCN2)cc(C)c1C
Second: Cc1cc(C)cc(-c2c(O)nc3cc(Cl)c(C(=O)Nc4ccncn4)cc3c2OCC[C@@H]2CCCCN2)c1
The IC50 of the first is 2.3-fold lower: 0.0022 µM for the first, 0.005 µM for the second.

Compared with `Cc1cc(-c2c(OCC[C@@H]3CCCC(C(F)(F)F)N3)c3cc(C(=O)Nc4ccncn4)c(Cl)cc3[nH]c2=O)cc(C)c1C` (stereo not given in full), `Cc1cc(-c2c(OCC[C@@H]3CCC[C@H](C)N3)c3cc(C(=O)Nc4ccncn4)c(Cl)cc3[nH]c2=O)cc(C)c1C` is 1.8-fold lower in IC50: 0.018 µM for the first, 0.0098 µM for the second. The second is the more potent here.

`Cc1cc(C)cc(-c2c(OCC[C@@H]3CCC[C@H](C)N3)c3cc(C(=O)Nc4ccncn4)c(Cl)cc3[nH]c2=O)c1` and `Cc1cc(C)cc(-c2c(OCC[C@@H]3CCC[C@@H](C)N3)c3cc(C(=O)Nc4ccncn4)c(Cl)cc3[nH]c2=O)c1` are within 1.5-fold of each other in IC50: 0.0087 µM for the first, 0.0115 µM for the second.

Biological target: T2, Gonadotropin-releasing hormone receptor (Rattus norvegicus) (UniProt P30969)
T2 sequence (whole entry): T1 sequence (P30969 whole entry)
Assay: Inhibitory activity against binding of rat Gonadotropin-releasing hormone receptor using [125I]buserelin at 10 uM
Conditions: not given

Going from `Cc1cc(C)cc(-c2c(O)nc3cc(Cl)c([N+](=O)[O-])cc3c2OCCC2CCc3ccccc3N2)c1` (stereo not given) to `Cc1cc(C)cc(-c2c(O)nc3cc(Cl)c([N+](=O)[O-])cc3c2OCCc2ccccn2)c1`, the inhibition rises from 85% to 86%.

Tested on: not listed separately
Assay: Oral bioavailability in dog
Type: ADME, organism-based, Canis lupus familiaris
Conditions: in vivo

Compared with `Cc1cc(-c2c(O)nc3cc(Cl)c(C(=O)Nc4ccncn4)cc3c2OCC[C@@H]2CCCCN2)cc(C)c1C`, `Cc1cc(-c2c(OCC[C@@H]3CCCC(C(F)(F)F)N3)c3cc(C(=O)Nc4ccncn4)c(Cl)cc3[nH]c2=O)cc(C)c1C` (stereo not given in full) is higher in bioavailability: 4.4% for the first, 14.6% for the second.

Biological target: T3, Gonadotropin-releasing hormone receptor (Homo sapiens, UniProt P30968)
T3 sequence (P30968 whole entry): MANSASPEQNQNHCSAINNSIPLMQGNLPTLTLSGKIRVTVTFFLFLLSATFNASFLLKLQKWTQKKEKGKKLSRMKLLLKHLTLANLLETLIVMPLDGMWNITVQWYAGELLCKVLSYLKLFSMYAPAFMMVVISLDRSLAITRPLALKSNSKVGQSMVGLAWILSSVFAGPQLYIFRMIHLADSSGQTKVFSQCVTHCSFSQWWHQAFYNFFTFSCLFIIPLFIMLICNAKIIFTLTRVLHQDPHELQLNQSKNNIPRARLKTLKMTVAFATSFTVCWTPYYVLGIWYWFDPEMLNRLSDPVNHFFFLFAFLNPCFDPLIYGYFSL
Assay: Inhibitory concentration against binding of [125I]buserelin to human Gonadotropin-releasing hormone receptor
Conditions: not given
Summary of the method: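 Competitive displacement of the GnRH receptor agonist radioligand [125I]buserelin from the human GnRH receptor, with 0.1% BSA present in the binding assay.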

Going from `Cc1cc(-c2c(OCC[C@@H]3CCCC(C(F)(F)F)N3)c3cc(C(=O)Nc4ccncn4)c(Cl)cc3[nH]c2=O)cc(C)c1C` (stereo not given in full) to `Cc1cc(-c2c(OCC[C@@H]3CCC[C@H](C)N3)c3cc(C(=O)Nc4ccncn4)c(Cl)cc3[nH]c2=O)cc(C)c1C`, the IC50 falls from 0.002 µM to 0.0006 µM (3.3-fold).

`Cc1cc(C)cc(-c2c(OCC[C@@H]3CCC[C@H](C)N3)c3cc(C(=O)Nc4ccncn4)c(Cl)cc3[nH]c2=O)c1` and `Cc1cc(C)cc(-c2c(OCC[C@@H]3CCC[C@@H](C)N3)c3cc(C(=O)Nc4ccncn4)c(Cl)cc3[nH]c2=O)c1` are the same in IC50: 0.0005 µM for the first, 0.0005 µM for the second.

`CCC1CCC[C@@H](CCOc2c(-c3cc(C)cc(C)c3)c(=O)[nH]c3cc(Cl)c(C(=O)Nc4ccncn4)cc23)N1` (stereo not given in full) showed an IC50 of 0.0057 µM.
